Assay results from PMC9058152 (RSC Advances, 2020).
≈ marks a conversion by molar mass, not a printed value.

Assays:
[1] = tested on: MCF-7 cells (human breast adenocarcinoma); assay: MTT cytotoxicity assay on MCF-7; format: cell-based; conditions: MCF7, 48 h, read-out: IC50 (μM) ± SD MCF-7
In short: (§1)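 Cells grown in DMEM with 10% heat-inactivated FBS and 100 U ml⁻¹ penicillin/streptomycin at 37 °C, 5% CO₂. Seeded at 3 × 10⁴ cells per well and exposed for 48 h in serum-free medium to serial concentrations of test compound (DMSO), with doxorubicin as positive control. MTT (2.5 mg mL⁻¹) was added for 4 h, formazan dissolved in DMSO, and absorbance read at 570 nm. Viability was taken relative to untreated cells; triplicates were run on three days, and IC50 derived by probit analysis.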

[2] = tested on: HepG-2 cells (human liver carcinoma); assay: MTT cytotoxicity assay on HepG-2; format: cell-based; conditions: HepG2, 48 h, read-out: IC50 (μM) ± SD HepG-2
In short: as §1

[3] = tested on: Mycobacterium tuberculosis (RCMB 010126); assay: Microplate Alamar blue assay; format: cell-based; conditions: RCMB010126, Mycobacterium tuberculosis RCMB 010126, MABA
[4] = molecular target: T1, ovine COX-2 (Ovis aries, UniProt P79208); assay: COX-2 inhibition enzyme immunoassay; format: biochemical; conditions: for Selectivity index (SI): COX-1 IC50/COX-2 IC50
T1 sequence (P79208 17-603): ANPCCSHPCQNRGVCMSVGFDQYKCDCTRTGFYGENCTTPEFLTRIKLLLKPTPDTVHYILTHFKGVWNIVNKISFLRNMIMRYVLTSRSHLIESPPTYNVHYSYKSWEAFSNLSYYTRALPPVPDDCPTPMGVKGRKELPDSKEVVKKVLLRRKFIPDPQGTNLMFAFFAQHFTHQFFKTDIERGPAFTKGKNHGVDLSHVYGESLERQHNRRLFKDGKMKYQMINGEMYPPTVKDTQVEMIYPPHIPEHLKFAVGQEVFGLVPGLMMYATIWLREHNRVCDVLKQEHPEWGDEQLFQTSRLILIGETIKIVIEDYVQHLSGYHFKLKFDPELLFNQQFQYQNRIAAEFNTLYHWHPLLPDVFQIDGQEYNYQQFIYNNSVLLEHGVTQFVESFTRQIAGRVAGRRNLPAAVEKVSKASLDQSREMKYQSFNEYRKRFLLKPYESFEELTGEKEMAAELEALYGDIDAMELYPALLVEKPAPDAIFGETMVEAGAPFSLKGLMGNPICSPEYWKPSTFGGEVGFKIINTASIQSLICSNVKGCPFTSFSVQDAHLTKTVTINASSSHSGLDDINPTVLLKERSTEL

[5] = molecular target: T2, ovine COX-1 (Ovis aries, UniProt P05979); assay: COX-1 inhibition enzyme immunoassay; format: biochemical
T2 sequence (P05979 25-600): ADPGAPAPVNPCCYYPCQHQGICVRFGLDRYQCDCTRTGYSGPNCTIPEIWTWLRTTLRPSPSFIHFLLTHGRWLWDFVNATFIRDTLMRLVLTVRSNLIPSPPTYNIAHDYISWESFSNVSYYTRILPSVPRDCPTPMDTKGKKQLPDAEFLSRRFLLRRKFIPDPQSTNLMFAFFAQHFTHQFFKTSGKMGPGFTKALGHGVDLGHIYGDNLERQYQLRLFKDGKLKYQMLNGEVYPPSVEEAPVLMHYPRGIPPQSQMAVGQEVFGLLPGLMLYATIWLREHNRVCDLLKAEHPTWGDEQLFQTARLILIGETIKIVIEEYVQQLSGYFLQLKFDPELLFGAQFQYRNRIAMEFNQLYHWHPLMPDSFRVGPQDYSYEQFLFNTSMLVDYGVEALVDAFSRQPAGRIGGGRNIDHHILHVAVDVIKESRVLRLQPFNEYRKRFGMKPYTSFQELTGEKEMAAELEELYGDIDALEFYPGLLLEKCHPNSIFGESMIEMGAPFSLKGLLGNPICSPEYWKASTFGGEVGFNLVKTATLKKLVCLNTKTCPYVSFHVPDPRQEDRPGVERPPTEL

Row | SMILES | IC50 [1] [µM] | IC50 [2] [µM] | MIC [3] [µg/mL] | IC50 [4] [µM] | Selectivity index (SI) [4] | IC50 [5] [µM]
1 | Cc1ccc(-n2cc(C(=O)c3ccc4ccccc4c3O)cc(C#N)c2=O)cc1 [Compound 3b, 5-(1-Hydroxy-2-naphthoyl)-2-oxo-1-(p-tolyl)nicotinonitrile] | 9.2 ± 0.6 | 36.8 ± 3.9 | 3.9 (≈ 10.3 µM) | 6.05 | 76.7 | 464
2 | COc1ccc(-n2cc(C(=O)c3ccc4ccccc4c3O)cc(C#N)c2=O)cc1 [Compound 3c, 5-(1-Hydroxy-2-naphthoyl)-1-(4-methoxyphenyl)-2-oxo-nicotinonitrile] | 8.5 ± 0.7 | 27.8 ± 2.4 |  | 0.53 | 1490 | 789
3 | N#Cc1cc(C(=O)c2ccc3ccccc3c2O)cn(-c2ccc(Br)cc2)c1=O [Compound 3d, 1-(4-Bromophenyl)-5-(1-hydroxy-2-naphthoyl)-2-oxo-nicotinonitrile] | 8.9 ± 0.7 | 30.1 ± 2.6 | < 1 | 1.46 | 972.9 | 1420
4 | N#Cc1cc(C(=O)c2ccc3ccccc3c2O)cn(-c2ccc([N+](=O)[O-])cc2)c1=O [Compound 3e, 5-(1-Hydroxy-2-naphthoyl)-1-(4-nitrophenyl)-2-oxo-nicotinonitrile] | 9.3 ± 1.1 | 25.3 ± 2.1 | < 2 | 1.68 | 168.7 | 283
5 | Cc1c(-n2cc(C(=O)c3ccc4ccccc4c3O)cc(C#N)c2=O)c(=O)n(-c2ccccc2)n1C [Compound 3f, 1-(1,5-Dimethyl-3-oxo-2-phenyl-2,3-dihydro-1H-pyrazol-4-yl)-5-(1-hydroxy-2-naphthoyl)-2-oxo-nicotinonitrile] | 10.5 ± 1.1 | 30.5 ± 3.1 | < 2 | 16.4 | 44.5 | 728
6 | Cc1cnc(-n2cc(C(=O)c3ccc4ccccc4c3O)cc(C#N)c2=O)s1 [Compound 3g, 5-(1-Hydroxy-2-naphthoyl)-1-(5-methylthiazol-2-yl)-2-oxo-nicotinonitrile] | 12.1 ± 1.2 | 28.5 ± 2.9 | 3.9 (≈ 10.1 µM) | 48 | 53.8 | 2580
7 | N#Cc1cc(C(=O)c2ccc3ccccc3c2O)cn(-c2nc3ccccc3s2)c1=O [Compound 3h, 1-(Benzo[d]thiazol-2-yl)-5-(1–Hydroxy-2-naphthoyl)-2-oxo-nicotinonitrile] | 10.3 ± 1.2 | 28.1 ± 3.1 | < 2 | 0.496 | 1380 | 684
8 | CC(=Nn1cc(C(=O)c2ccc3ccccc3c2O)cc(C#N)c1=O)c1cc2ccccc2oc1=O [Compound 3i, 5-(1-hydroxy-2-naphthoyl)-2-oxo-1-((1-(2-oxo-2H-chromen-3-yl)ethylidene)amino)nicotinonitrile] | 9.7 ± 0.8 | 30.5 ± 2.9 | < 1 | 13.5 | 111.3 | 1500
9 | N#CCC(=O)NN=Cc1coc2c(ccc3ccccc32)c1=O [Compound 5, 2-cyano-N′-((4-oxo-4H-benzo[h]chromen-3-yl)methylene)acetohydrazide] | 10.7 ± 1.2 | 41.6 ± 3.5 | 3.9 (≈ 12.8 µM) | 24.6 | 84.3 | 2070
10 | O=C(c1cnc2[nH]nc(O)c2c1)c1ccc2ccccc2c1O [Compound 6, 5-(1-hydroxy-2-naphthoyl)-3-hydroxy-1H-pyrazolo [3,4-b]pyridine] | 9.1 ± 0.5 | 34.9 ± 2.8 | < 2 | 30.5 | 35.0 | 1070
11 | O=C(C1=CNC(=S)NN=C1)c1ccc2ccccc2c1O [Compound 7, 6-(1-Hydroxy-2-naphthoyl)-3-thioxo-3,4-dihydro-2H-1,2,4-triazepine] | 10.5 ± 0.9 | 28.8 ± 2.5 | < 2 | 1.24 | 588.6 | 732
12 | O=C(C1=CSc2ccccc2N=C1)c1ccc2ccccc2c1O [Compound 8, 3-(1-Hydroxy-2-naphthoyl)benzo[b][1,4]thiazepine] | 9.7 ± 1.1 | 36.5 ± 3.4 | 7.81 (≈ 23.6 µM) | 0.754 | 1138 | 858
13 | CCOC1Oc2c(ccc3ccccc23)-c2n[nH]cc21 (centres unmarked) [Compound 10, 11-ethoxy-2,11-dihydrobenzo[7,8]chromeno[4,3-c]pyrazole] | 9.3 ± 0.5 | 34.5 ± 2.6 | 7.81 (≈ 29.3 µM) | 1.01 | 989.3 | 1000
14 | Cc1c(N=Cc2coc3c(ccc4ccccc43)c2=O)c(=O)n(-c2ccccc2)n1C [Compound 12a, 1,5-Dimethyl-4-(((4-oxo-4H-benzo[h]chromen-3-yl)methylene)amino)-2-phenyl-1,2-dihydro-3H-pyrazol-3-one] | 10.2 ± 1.2 | 35.5 ± 3.6 | 62.5 (≈ 153 µM) | 24.7 | 49.5 | 1220
15 | O=c1c(C=Nc2nc3ccccc3s2)coc2c1ccc1ccccc12 [Compound 12b, 3-((Benzo[d]thiazol-2-ylimino)methyl)-4H-benzo[h]chromen-4-one] | 8.9 ± 0.7 | 40.1 ± 3.9 | 15.6 (≈ 43.9 µM) | 1.37 | 971.8 | 1340
16 | COc1cccc2c1C(=O)c1c(O)c3c(c(O)c1C2=O)C[C@@](O)(C(=O)CO)C[C@@H]3O[C@H]1C[C@H](N)[C@H](O)[C@H](C)O1 [DOXO, Doxorubicin, reference compound] | 10.3 ± 0.8 | 28.5 ± 1.9 |  |  |  | 
17 | NNC(=O)c1ccncc1 [IN, Isoniazid, reference compound] |  |  | 0.24 (≈ 1.75 µM) |  |  | 
